TNAP inh hiacc – TNAP (human) inhibition, high acceptor | purified TNAP, CDP-star luminescence, 1 M DEA | inhibition, % at 20 µM | AID 1135 | 0.03% of 200,000 active;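 active = over 50% inhibition of tissue-nonspecific alkaline phosphatase at 20 µM in the single-dose screen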;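 also: plate controls were DMSO wells for no effect and EDTA-quenched wells as full inhibition for full effect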
Target sequence (P05186 whole entry, looked up): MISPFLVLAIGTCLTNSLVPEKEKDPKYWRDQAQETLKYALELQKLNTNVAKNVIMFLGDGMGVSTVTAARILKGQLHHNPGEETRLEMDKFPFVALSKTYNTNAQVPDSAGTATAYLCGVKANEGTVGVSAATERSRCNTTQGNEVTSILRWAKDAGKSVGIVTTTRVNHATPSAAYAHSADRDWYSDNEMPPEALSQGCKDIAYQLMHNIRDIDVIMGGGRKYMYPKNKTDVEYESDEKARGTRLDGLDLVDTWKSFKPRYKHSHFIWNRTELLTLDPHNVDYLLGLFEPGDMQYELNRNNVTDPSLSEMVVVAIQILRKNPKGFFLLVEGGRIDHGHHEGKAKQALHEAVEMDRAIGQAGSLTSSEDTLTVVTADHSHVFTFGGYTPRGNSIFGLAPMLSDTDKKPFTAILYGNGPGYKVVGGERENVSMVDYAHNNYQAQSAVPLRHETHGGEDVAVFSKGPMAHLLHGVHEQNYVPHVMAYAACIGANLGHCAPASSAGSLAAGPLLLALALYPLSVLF
PMI act satM6P – activators of human phosphomannose isomerase at near-saturating mannose 6-phosphate; P34949; coupled PMI enzyme assay, resazurin fluorescence, 20 min; stronger effect = higher value; 1 = untreated enzyme, 0 = substrate-free blank; activation factor at 20 µM; 0.34% of 190,000 active;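 active = activation factor of 2 or more at 20 µM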
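Material: human phosphomannose isomerase with PGI, G6PDH, diaphorase coupling enzymes / Reagent: Man-6-P substrate 1.0 mM / Dosing: single compound dose of 20 µM, 1% DMSO final / Incubation: enzyme reaction with compound 20 min at room temperature / Signal: resorufin fluorescence (Ex 544/Em 590 nm) from resazurin via diaphorase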
TNAP inh noacc – inhibitors of human TNAP without phosphate acceptor; P05186; purified TNAP, CDP-star luminescence, 30 min; inhibition, % at 20 µM; 0.26% of 200,000 active; AID 1012;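 active = tissue-nonspecific alkaline phosphatase inhibition above about 50% at 20 µM in the single-dose screen, limit read from the data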;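 also: 0% = DMSO negative control and 100% = EDTA positive control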
TNAP act hiacc – increases human TNAP activity under high phosphate acceptor concentration | activation factor at 20 µM | P05186 | 200,000 tested, under 10 active | purified TNAP, CDP-star luminescence, 1 M DEA, 30 min; stronger effect = higher value; 0 = EDTA background, 1 = DMSO-only activity;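 active = activation factor at least 2 at 20 µM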
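Dosing: 20 µM single point. System: human TNAP. Amount: TNAP 1/800 final. Incubation: 30 min, room temperature. Read-out: TNAP activation factor scaled between EDTA and DMSO control wells. Signal: luminescence from CDP-star hydrolysis. Medium: 1 M DEA, pH 9.8, Mg2+, Zn2+. Control set: EDTA negative control, DMSO positive control.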
PMI activator – increases human mannose-6-phosphate isomerase activity; purified human PMI, coupled resazurin fluorescence, 20 min; stronger effect = higher value; 1 = vehicle control, 0 substrate-free wells; activation factor at 20 µM; 0.005% of 190,000 active;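 active = activation factor of 2 or more at 20 µM, relative to plate controls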
* = called active by the depositor. The list is not random: actives were taken first. Their share in the collection is about 0.64%.

SMILES	TNAP inh hiacc	PMI act satM6P	TNAP inh noacc	TNAP act hiacc	PMI activator
CCn1ccc2cc(OC)ccc2c1=S	1	2*	-1	1	1.4
O=C(N/N=C/c1ccco1)c1cc(-c2ccccc2)n[nH]1	22	0.9	93*	0.8	0.9
O=C(Nc1cccc(S(=O)(=O)N2CCOCC2)c1)c1ccc2c(=O)n3c(nc2c1)CCCCC3	-2	1.1	-10	1	1.1
COc1ccc(-c2csc(NC(=O)CSc3nc(SC)ns3)n2)cc1	-1	1	-19	1	1
Cc1nc(SCCC(C)C)c([N+](=O)[O-])[nH]1	0	1.6	9	1	1.6
Cc1nonc1NCn1nnc2ccccc21	-2	0.9	-4	1	0.9
O=C(c1cccnc1)n1nc(-c2ccco2)nc1NCc1cccs1	-2	1	63*	1	1.1
Cc1nc(C/C(=N\Nc2ccccc2)c2ccc(O)cc2O)cs1	1	2.1*	0	1	1.4
CC(C)CN1C(=O)c2ccccc2C1(O)Cc1ccccc1 (configuration not stated)	-2	2*	-5	1	1.6
O=C1Nc2ccccc2N2CCCC12 (configuration not stated)	1	1.8	-29	1	1.2
c1ccc(-c2cn3nc4c(nc3n2)CCCC4)cc1	-2	1.8	-32	1	1.5
Cn1c(CCN2CCOCC2)nc2cc(NC(=O)c3cccs3)ccc21	-6	1	-11	1.1	1
Cc1cc(/C=C2/C(=N)N3C(=NC2=O)SN=C3S(C)(=O)=O)c(C)n1-c1ccc(F)cc1	-3	1.3	-1	1	1.4
O=C(CSc1nc2ncccc2[nH]1)c1ccc(F)cc1	-2	1.1	54*	1	1.1
CCc1cc(/C(Cc2ccccn2)=N\Nc2ccccc2)c(O)cc1O	0	2.1*	-6	1	1.6
COc1ccc(-c2nc(SC)n(S(=O)(=O)c3ccccc3)n2)cc1	-1	0.9	38	1	0.9
Cc1cccc2cc(C#N)c(N3CCN(C)CC3)nc12	2	0.9	-2	1	0.9
C/C(=N\NC(=O)c1cccc(S(=O)(=O)N2CCCC2)c1)c1cccs1	-4	1.1	-44	1	1.1
CN(Cc1cn(-c2ccccc2)nc1-c1cc2ccccc2o1)C(=O)CCC(=O)O	-8	1.1	-10	1.1	1.1
COc1ccccc1N(C)S(=O)(=O)c1ccc(C(=O)OCC(=O)c2c[nH]c3ccccc23)cc1	3	0.8	0	1	0.9
CCOc1cc(/C=N/NC(=O)CCCC(=O)NC2CCCCC2)ccc1O	-7	1	-8	1.1	1
COc1ccc(-c2cc(-c3ccc(OC)cc3)[nH]n2)cc1	-9	0.9	66*	1.1	1
Oc1ccc(/C=N/Nc2cc(N3CCOCC3)nc(N3CCOCC3)n2)cc1O	9	0.4	67*	0.9	0.2
CN(CCc1ccccn1)C(=O)CCC1CCCN(C(=O)c2n[nH]c3c2CCCC3)C1 (configuration not stated)	-4	1.1	70*	1	1
CCOc1ccc(/C=C/C(=O)c2cc(Br)ccc(=O)c2O)cc1	8	2*	14	0.9	1.6
SMILES	TNAP inh hiacc	PMI act satM6P	TNAP inh noacc	TNAP act hiacc	PMI activator
Cc1cc(C)nc(NN=C(c2ccccc2)c2ccccc2)n1	0	1.1	5	1	1.1
CSCSC1=C(C#N)C(c2ccc(Cl)cc2)C(C(C)=O)=C(C)N1 (configuration not stated)	-5	2.1*	-8	1.1	1.5
COc1cccc(C(=O)Nc2sc3c(c2C#N)CCN(C(C)=O)C3)c1	1	0.7	-6	1	0.6
CCCSc1nc2cc(C)c(C)cc2n1CC(O)CO (configuration not stated)	-3	0.9	-9	1	1
S=c1[nH]nc(-c2ccco2)n1/N=C/c1ccc(Cl)c(Cl)c1	5	0.9	58*	1	0.9
Nc1nc(Cl)cc(N2CCC(c3cc(-c4ccc(Cl)cc4Cl)n[nH]3)CC2)n1	-1	0.9	56*	1	0.9
N#Cc1c(-c2ccccc2Cl)cc(-c2ccccc2)[nH]c1=S	-3	2.5*	7	1	1.6
O=C(CCc1ccc(Oc2cc([N+](=O)[O-])cc([N+](=O)[O-])c2)cc1)N1CCCCCC1	4	1	-17	1	0.9
CC1=NN(c2ccc(C)cc2)C(=O)/C1=C\C=C\c1ccccc1	3	1.1	5	1	1
Cn1c(=S)ccc2ccccc21	-7	2.3*	-13	1.1	1.8
Cn1c(=S)n(C)c2ccccc21	1	1	7	1	1
O=c1c2ccccc2cnn1Cc1n[nH]c(=S)n1-c1cc(Cl)cc(Cl)c1	7	0.9	61*	0.9	0.9
Cn1c(Cl)cnc1C1CC(=O)c2cc(Cl)ccc2O1 (configuration not stated)	8	1	4	0.9	0.9
COc1ccc(OC)c(NC(=O)CSCC(=O)O)c1	-5	0.9	-10	1	0.8
O=C(O)c1ccccc1C(=O)N1N=C2/C(=C/c3cccc([N+](=O)[O-])c3)CCCC2C1c1cccc([N+](=O)[O-])c1 (configuration not stated)	3	1	79*	1	1
COc1ccc(-c2nc(SC(CC(=O)NCCO)c3cccs3)n[nH]2)cc1 (configuration not stated)	-4	1	71*	1	1.1
S=C(NCc1ccc2c(c1)OCO2)NC1CC1	-5	1	-5	1.1	1
CCS(=O)(=O)n1nc(-c2ccc(Cl)cc2)nc1SCc1ccccc1	-3	1.3	62*	1	1
CCOC(=O)C1=C(C)NC(SC)=NC1c1ccc(OC)cc1 (configuration not stated)	-2	2.3*	-7	1	1.5
COc1ccc(-c2[nH]ncc2CNCCn2cccn2)c(F)c1	-4	1.1	85*	1	1
CCOC(=O)c1c2c3c(c(Cl)ccc3[nH]c1=O)C(=O)c1ccccc1-2	8	2*	-4	0.9	1.6
COc1ccc(-c2[nH]ncc2CNCc2cc(C)n(C)n2)c(F)c1	-7	0.9	68*	1.1	0.9
COc1ccc(NC(=S)N2CCN(C(=O)C3CCCO3)CC2)c(OC)c1 (configuration not stated)	-3	0.9	-4	1	1
